Source: PubChem
Shown are actives, neighbours in structure and some others; about 2.6% of the full set was active somewhere.
Ecoli rRNA inh = reduced GFP signal of wild-type E. coli, primary screen, bacterial rRNA inhibitor project, GFP/RFP fluorescence, OD600, single point | E. coli WT GFP vs humanized-ribosome RFP mutants, 24 h; stronger effect = lower value; DMSO median 0, no signal -100 | GFP signal change (wild-type ribosome), % (no concentration beside the values) | 350,000 tested, 1.6% active;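 active = significant combined selectivity score with lowered wild-type GFP, culture density cut under 30%, mutant RFP and density less affected; inactive = any of these conditions unmet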
SR-BI uptake up = activators of SR-BI mediated DiI-HDL uptake, primary screen, ldlA[mSR-BI] CHO cells, DiI fluorescence; 3 h; 100 = double the neutral-control signal; activation, % at 12.5 µM; 320,000 tested, 0.096% active;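 active = mean replicate activation of at least 60% and every replicate at or above 60%; inconclusive = mean or all-replicate condition met, but not both; inactive = mean below 60% and not all replicates reaching 60%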;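 also: 0% = median plate neutral-control signal and 100% = twice that signal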
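Test system: SR-BI-overexpressing, LDLR-lacking CHO cells; Also added: labelled HDL, 10 µg/mL; Measured by: bottom-read cell fluorescence after medium removal, ex 550/em 595 nm; Timing: 3 h uptake period with compound, 37 °C; Buffer or medium: F12, 0.5% BSA, 25 mM HEPES; Doses: single compound concentration, delivered by pin transfer.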
dFosB act-1 = activators of delta FosB homodimer, primary screen, biochemical, fluorescence polarization, TAMRA-CDK5 oligo, single point; Protein FosB (Mus musculus), P13346; purified delta FosB; percent of positive-control signal above neutral wells; 340,000 tested, 0.99% active; activation, % at 25 µM;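 active = mean activation above about 17%, with every replicate also reaching it, limit read from the data, passing the limit was not always enough; inconclusive = only one of the two conditions met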
PvdQ acylase = P. aeruginosa PvdQ acylase inhibitors, primary screen, biochemical, fluorescence, plate reader and imaging, single point | PvdQ acylase [Pseudomonas aeruginosa LESB58] | purified PvdQ acylase | inhibition, % at 10 µM | 340,000 tested, 0.063% active | AID 488965, 2010; in the data active = inhibition above about 30%, passing the limit was not always enough; inconclusive = no clear call, values can overlap the other calls;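 also: 0% = vehicle neutral wells and 100% = reference inhibitor wells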
SR-BI DiI inh = inhibitors of SR-BI mediated HDL lipid uptake, primary screen, ldlA[mSR-BI] cells, fluorescence, single point; Scavenger receptor class B member 1 (Mus musculus), Q61009; ldlA[mSR-BI] CHO cells, DiI-HDL uptake fluorescence, 3 h; inhibition, % at 12.5 µM; 320,000 tested, 0.96% active; AID 488896, 2010;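 active = mean replicate inhibition of at least 70% and a set share of replicates each scoring 70 or more; inconclusive = meets just one of the two criteria; inactive = fails both criteria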;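 also: 0% = median of neutral control wells and 100% = median of positive control wells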
Target sequence (Q61009 whole entry, looked up): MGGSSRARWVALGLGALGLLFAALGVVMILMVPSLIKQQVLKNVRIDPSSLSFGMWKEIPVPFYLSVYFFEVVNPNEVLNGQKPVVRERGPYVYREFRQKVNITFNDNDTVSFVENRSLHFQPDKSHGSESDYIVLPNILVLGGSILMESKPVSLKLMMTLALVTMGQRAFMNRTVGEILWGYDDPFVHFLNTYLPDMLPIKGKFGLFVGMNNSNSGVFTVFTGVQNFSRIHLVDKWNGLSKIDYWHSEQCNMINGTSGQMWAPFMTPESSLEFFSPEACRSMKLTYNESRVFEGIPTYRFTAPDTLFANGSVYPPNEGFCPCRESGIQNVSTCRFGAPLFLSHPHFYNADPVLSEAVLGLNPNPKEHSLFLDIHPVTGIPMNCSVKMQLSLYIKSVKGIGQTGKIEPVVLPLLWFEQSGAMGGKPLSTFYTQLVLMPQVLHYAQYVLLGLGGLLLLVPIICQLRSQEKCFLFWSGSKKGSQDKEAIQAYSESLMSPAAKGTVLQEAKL
XiGFP reactiv = activators of inactive X chromosome reactivation, primary screen, imaging, XiGFP fibroblasts, GFP high-content imaging, set 2; XiGFP mouse fibroblasts, % GFP-positive cells imaging, 3 d; cells co-treated with 5-aza-dC sensitizer; scaled so ellipticine positive control = 100%; activation, % at 7.58 µM; 360,000 tested, 0.055% active;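 active = mean normalized replicate activation at least 10% and every replicate at or above 10%; inconclusive = only one of the two criteria met; inactive = mean below 10% and not all replicates reach 10%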;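 also: 0% = median of on-plate neutral control wells and 100% = ellipticine 6 µM median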
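assay system = SV40-immortalized XiGFP fibroblast cells, line 68-5-11 | buffer or medium = DMEM plus 5-aza-dC sensitizer | doses = single-point pinned compound dosing | times = 3-day compound exposure, then 15 min fixation at room temperature | benchmarks = positive control ellipticine, 6 µM final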
dFosB act-2 = activators of mouse delta FosB DNA binding, confirmation, biochemical, fluorescence polarization, TAMRA-CDK5 oligo, cherry-picked samples. shares compounds with dFosB act-1. purified delta FosB; normalised: neutral wells 0, positive control 100. activation, % at 24.9 µM. 2,400 tested, under 10 active. AID 588690, 2011;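 active = highest replicate activation at or above 34% and every replicate reaching that threshold; inconclusive = meets only one of the two criteria; inactive = meets neither criterion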;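 also: higher polarization means more probe DNA bound by delta FosB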
Numbers without * were called inactive; ? = inconclusive; nt = not tested or not shown.

SMILES | Ecoli rRNA inh | SR-BI uptake up | dFosB act-1 | PvdQ acylase | SR-BI DiI inh | XiGFP reactiv | dFosB act-2
Cc1cc(C)c(NC(=O)Cn2c(=O)c3cccn3c3ccccc32)c(C)c1 | 11 | 0 | 39* | -14 | 0 | 0 | 3
Cc1ccc(-c2nsc(SCC(=O)Nc3ccc4c(c3)OCO4)n2)cc1 | nt | 13 | 24* | -16 | -13 | 0 | 3
Cc1onc(-c2c(F)cccc2Cl)c1C(=O)c1ccccc1 | -24 | 15 | 3 | 7 | -15 | 0 | nt
CN1CCN(C2=C(NS(=O)(=O)c3cccs3)C(=O)c3ccccc3C2=O)CC1 | -2 | -14 | 2 | -3 | 14 | 0 | nt
O=C(/C=C/c1cccnc1)c1ccc(NC(=O)c2cccc(Br)c2)cc1 | nt | -31 | 46* | 1 | 31 | nt | 1
Cc1ccc2c(Cn3ccnc3)cc(=O)oc2c1C | 9 | 9 | 4 | -11 | -9 | 0 | nt
Cc1ccc(CNC(=O)c2nnn(CC(=O)Nc3cccc(C)c3C)c2N)cc1 | 9 | 22 | 66* | -4 | -22 | 0 | -1
O=C(CCC(=O)Nc1ccc(Cl)cc1Cl)NNC(=O)Nc1ccccc1 | 24 | 0 | 34* | 4 | 0 | 0 | 1
CC(Oc1ccc2c(c1)oc(=O)c1ccccc12)C(=O)NCCN1CCOCC1 (stereo not given) | 2 | -24 | -7 | -7 | 24 | 0 | nt
O=[N+]([O-])c1ccc(Nc2nc(N/N=C/c3cccc(F)c3)nc(N3CCCC3)n2)cc1 | 4 | -34 | 120* | 5 | 34 | 0 | 3
COc1ccc(/C=C/C(=O)NC(=S)NNC(=O)[C@H]2C[C@@H]2c2ccccc2)cc1OC | 0 | -14 | 71* | -2 | 14 | 0 | 4
Cc1cc2ccccn2c1C(=O)Nc1ccccc1 | 3 | 22 | -10 | -6 | -22 | 0 | nt
O=C(O)c1ccc(COc2ccc3c(c2)CCC3)cc1 | -15 | -1 | -3 | -9 | 1 | 0 | nt
COc1ccc(-c2csc(NC(=S)NC(=O)c3ccco3)n2)cc1 | 4 | -4 | 47* | -9 | 4 | 0 | -4
CC(C)c1onc(C(=O)Nc2ccc3c(c2)OCO3)c1[N+](=O)[O-] | nt | 15 | -1 | -12 | -15 | nt | nt
O=C(NCc1ccc(Cl)cc1)C1CC(O)CN1S(=O)(=O)c1ccc(Cl)cc1 (stereo not given) | -5 | nt | -7 | -11 | nt | 0 | nt
O=C(c1ccc(NC(=S)NCc2ccc(Cl)cc2)cc1)N1CCCCC1 | 8 | -56 | 30* | -15 | 56 | 0 | 1
COc1ccc([N+](=O)[O-])cc1NC(=O)COC(=O)c1ccc(O)cc1 | 12 | -1 | 53* | -6 | 1 | 0 | 6
O=C(N/N=C/c1ccco1)c1cc([N+](=O)[O-])cc([N+](=O)[O-])c1 | 12 | -14 | 9 | 2 | 14 | 0 | nt
COc1ccc2cc(C)c3nnc(SCC(=O)Nc4nc(-c5ccccc5)cs4)n3c2c1 | nt | -20 | 41* | -6 | 20 | nt | 2
CCOc1cc(/C=N/N=C(/N)c2nonc2N)cc(Br)c1OCc1ccc(Cl)cc1 | nt | -36 | 34* | 7 | 36 | nt | 1
CCOC(=O)c1c(C)nsc1NC(=O)C1(C)CCN1C(=O)CC (stereo not given) | 0 | nt | nt | nt | nt | 0 | nt
Cc1ccc(NCc2nnc(SCC(=O)c3ccc4c(c3)OCCO4)o2)c(C)c1 | -36* | -26 | 29* | -1 | 26 | nt | 2
COc1cc(OC)c2c(-c3ccccc3)cc(=O)oc2c1C(CCN1CCCC1)c1ccc2c(c1)OCO2 (stereo not given) | 8 | 4 | 19* | 2 | -4 | 0 | 2
C/C=C/c1ccc([C@@H]2[C@@H](CO)N3CCCCN(C(=O)Nc4ccc(F)cc4)C[C@H]23)cc1 | 3 | nt | nt | nt | nt | 0 | nt
SMILES | Ecoli rRNA inh | SR-BI uptake up | dFosB act-1 | PvdQ acylase | SR-BI DiI inh | XiGFP reactiv | dFosB act-2
O=C(COc1cccc(NC(=O)c2cccs2)c1)c1ccc(F)cc1 | -16 | 4 | -16 | -7 | -4 | 0 | nt
C/C(=N/NC(=O)c1ccc2c(c1)OCO2)c1ccc(NC(=O)C(F)(F)F)cc1 | nt | 8 | 28* | -9 | -8 | 0 | 1
COc1ccc(NC(=O)c2cc(-c3ccc4c(c3)OCO4)on2)cc1 | -5 | nt | 26* | 12 | nt | 0 | -1
Cc1ccc(-n2nnnc2-c2cnc3ccc(Cl)cc3c2-c2ccccc2)cc1 | nt | -3 | -7 | -1 | 3 | nt | nt
Cc1nnc(SCC(=O)Nc2ccccc2F)n1Cc1ccco1 | 14 | nt | 3 | 2 | nt | 1 | nt
Cc1ccc(C2c3c(oc4ccccc4c3=O)C(=O)N2c2nncs2)cc1 (stereo not given) | -3 | nt | -5 | -8 | nt | 0 | nt
Cc1c(Cl)cccc1NC(=O)CCNC(=O)N1CC(=O)Nc2ccccc21 | 12 | 16 | 23* | -4 | -16 | 0 | 6
O=C(C[C@H]1C/C=C\CC[C@H](Cc2ccc(F)cc2)C(=O)O[C@H](c2ccccc2)CNC1=O)N[C@H](CO)Cc1ccccc1 | 10 | 1 | 48* | -5 | -1 | 0 | 0
COc1cc(C(=O)NCCc2ccc(S(N)(=O)=O)cc2)ccc1OCc1c(C)noc1C | 11 | -54 | 26* | -8 | 54 | 0 | 2
O=[N+]([O-])c1ccc(NC2CCCC2)cc1 | nt | -6 | -2 | 29 | 6 | 0 | nt
O=C1C2C(c3ccccc3)C=CC(c3ccccc3)C2C(=O)N1CCO (stereo not given) | nt | 24 | -6 | -7 | -24 | nt | nt
COC(=O)c1cc(NC(=O)C2CC(=O)NC(=NCc3ccc(OC)cc3)S2)cc(C(=O)OC)c1 (stereo not given) | 8 | -36 | 37* | 3 | 36 | 0 | -5
CCC(C)c1ccc(S(=O)(=O)N2CCN(S(=O)(=O)c3ccc(NC(C)=O)cc3)CC2)cc1 (stereo not given) | 8 | nt | 80* | 9 | nt | nt | -1
Cc1ccc(S(=O)(=O)N2CCN(C(=O)COC(=O)c3cccnc3Cl)CC2)c(C)c1 | -3 | -1 | -2 | -12 | 1 | 0 | nt
